FN deposition inh: fibronectin deposition inhibition; AH1F fibroblasts, Alexa488-fibronectin deposition fluorescence, overnight; inhibition, % at 12.6 µM; 0.086% of 350,000 active;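 active means mean inhibition across replicates of 30% or more, regardless of how many single replicates reach that level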;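 further: positive control wells lacked labelled fibronectin entirely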
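Measured by – fluorescence 485/525 nm · System – AH1F fibroblast monolayer, labelled fibronectin deposition · Amount – 10000 cells per well · Buffer or medium – serum-reduced DMEM (2% serum) · Doses – single dose, pinned · Also added – fluorescent fibronectin at 24 nM final · Schedule – 1 h cell attachment, overnight exposure to compound and label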
Xi reactivation: activators of X-chromosome reactivation in mouse fibroblasts; XiGFP mouse fibroblasts, % GFP-positive cells imaging, 3 d; cells co-treated with 5-aza-dC sensitizer; scaled so ellipticine positive control = 100%; activation, % at 7.58 µM; 0.055% of 360,000 active; AID 743238;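 active means mean normalized replicate activation at least 10% and every replicate at or above 10%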;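 further: 0% = median of on-plate neutral control wells and 100% = ellipticine 6 µM median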
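Assay system – SV40-immortalized XiGFP fibroblast cells, line 68-5-11 · Buffer or medium – DMEM supplemented with 5-aza-dC as sensitizing agent · Dosing – one concentration, pinned · Benchmarks – positive control ellipticine, 6 µM final · Times – 3 days compound exposure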
Cneo AK release: causes C. neoformans cell lysis; adenylate kinase release luminescence, 4 h; normalised: neutral wells 0, clomiphene wells 100; lysis activity, % at 15 µM; AID 651654; 0.2% of 360,000 active;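 active means mean lysis activity across replicates of at least 80%, whatever share of replicates individually reach that level; inactive means mean lysis activity below 80%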
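Material – Cryptococcus neoformans yeast cells · Quantity – 5 × 10^6 yeast cells/mL · Buffer or medium – YPD medium · Compound – single dose · Timing – 4 h static compound exposure, 37 °C, read 1 h post-reagent · Signal – adenylate kinase release luminescence · Read-out basis – lysis from increased AK signal · Benchmarks – Clomiphene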
DENV2 CPE rescue: protects cells from dengue virus 2 cytopathic effect; CPE inhibition, % at 9.99 µM; 1.7% of 350,000 active; DENV2-infected cells, cytopathic effect rescue, plate reader; AID 651640; in the data active means CPE inhibition above about 20%, passing the limit was not always enough; tested in BHK-21 cells;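 further: 0% = median of neutral control wells and 100% = median of positive control wells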
PGC1a acetyl inh: lowers PGC1a acetylation signal in U2OS cells; AID 651687; inhibition, % at 15.6 µM; AlphaScreen anti-acetyl-lysine; with virally co-expressed GCN5 acetyltransferase; 0.17% of 350,000 active;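 active means every replicate shows inhibition of at least 40%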;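 further: 0% = neutral control wells and 100% = positive control wells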
F508del corr: CFTR F508del correction in bronchial cells | CFBE cells, YFP halide quenching; stimulated with forskolin plus potentiator P3; % fluorescence drop versus neutral controls | activity (quench increase), % at 7.58 µM | 0.36% of 350,000 active | AID 720511;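 active means mean added fluorescence quench of at least 8% versus neutral control, with both replicates also reaching 8%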;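 further: cells transiently co-express mutant CFTR-F508del with the halide-sensitive YFP; corrector assay measuring rescue of mutant channel to the surface after 24 h compound exposure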
The depositor's hits bear a star; ? = inconclusive; . = not tested or not shown. Hits are enriched below; roughly 1.9% of the tested compounds scored in any of these assays.

SMILES | FN deposition inh | Xi reactivation | Cneo AK release | DENV2 CPE rescue | PGC1a acetyl inh | F508del corr
O=C(O)CSc1ncccn1 | -5.1 | 53.5* | . | -2.5 | 13.0 | -1.1
COc1ccc(-c2cc(=O)c3c(O)cc(O)cc3o2)cc1 | 0.9 | 0.2 | 0.5 | -7.3 | -25.5 | 9.8*
Cc1ccc2nc(SCC(=O)Nc3ccc(F)cc3)nc(=O)n2c1 | 4.5 | 0.1 | -3.2 | ? | 76.3* | -1.8
O=C(c1cccc(F)c1)N1CCCCN2[C@H](CO)[C@H](c3ccc(-c4ccncc4)cc3)[C@@H]2C1 | . | 0.0 | -0.3 | 21.8* | 2.2 | 1.5
CC(CNC(=O)Cn1ccc(NC(=O)OCc2ccccc2)nc1=O)c1ccccc1 (stereo not drawn) | -0.9 | 0.0 | 1.3 | 35.8* | . | -0.4
COCCNC(=O)c1cc2c(c(-c3cccc(C4=CCCCC4)c3)n1)[C@@H](CCO)N([S@](=O)C(C)(C)C)C2 | 4.0 | 0.0 | . | -9.2 | -12.8 | -2.4
Clc1cc(Br)ccc1OCCCn1ccnc1 | -2.5 | 0.0 | . | 36.6* | -8.0 | .
Cc1ccc(S(=O)(=O)N(C)C[C@H]2OCCCC[C@@H](C)Oc3ccc(NC(=O)NC(C)C)cc3C(=O)N([C@H](C)CO)C[C@@H]2C)cc1 | 1.0 | 0.0 | 1.0 | 72.4* | 5.0 | -0.5
COCC#Cc1cnc2c(c1)C(=O)N([C@H](C)CO)C[C@@H](C)[C@@H](CN(C)C(=O)c1cnccn1)O2 | . | 0.1 | -0.3 | 6.7 | 4.6 | -1.1
CN(C)CC(=O)N1[C@H](C#N)[C@H](c2ccc(C#CC3CCCC3)cc2)[C@H]1CO | -17.9 | -0.1 | 2.9 | 1.3 | 2.7 | 0.8
COCC#Cc1cnc2c(c1)C(=O)N([C@@H](C)CO)C[C@@H](C)[C@@H](CN(C)C(=O)Cc1cccnc1)O2 | . | 0.1 | . | -5.9 | 0.0 | 1.2
COc1ccccc1NC(=O)N1CCCCN2[C@H](CO)[C@@H](c3ccc(C#CC4CCCC4)cc3)[C@@H]2C1 | . | 0.0 | 14.7 | 36.1* | -0.2 | 3.5
OC(Cc1cccnc1)(c1ccccc1)c1ccccc1 | 8.7 | 0.0 | . | ? | . | -1.6
O=C(N[C@H]1CC[C@@H](CCNC(=O)C2CCCCC2)O[C@@H]1CO)c1ccncc1 | -9.7 | 0.3 | -1.3 | 23.6* | -1.3 | 1.6
Cc1ccc(OCC(=O)NC2CC(C)(C)NC(C)(C)C2)c(C)c1 | -5.6 | 0.0 | -1.2 | -6.2 | 1.8 | .
CCCCNC(=O)c1onc(CSc2ccccc2C)c1C(=O)O | -3.5 | 0.1 | 2.4 | . | 12.0 | 8.3*
C[C@@H]1CN([C@@H](C)CO)C(=O)c2cccc(NS(=O)(=O)c3ccc(F)cc3)c2O[C@H]1CN(C)CC1CCCCC1 | . | 0.2 | 2.5 | 0.4 | 0.7 | 1.1
COc1cc(-c2cc(NC(C)=O)c3ncc(-c4cc(OC)c(OC)c(OC)c4)n3c2)cc(OC)c1OC | -5.1 | 0.2 | 2.3 | -9.7 | -22.6 | -9.1
CCC1=C(OC(=O)N(CC)CC)N2C(=O)OC(=NCCc3c[nH]c4ccccc34)[C@]2(C)[C@H]2C1=CC[C@H]1C(=O)N(CC(=O)OC)C(=O)[C@H]12 | -5.9 | 0.0 | -1.7 | . | . | -0.7
CC(=O)Nc1ccc(S(=O)(=O)N2c3ccccc3C(C)=CC2(C)C)cc1 | 0.9 | 0.2 | . | -0.9 | . | 9.5*
COc1ccc(NC(=O)CCc2ccccc2)cc1S(=O)(=O)N1CCCCC1 | 2.0 | 140.7* | -2.2 | 3.8 | 1.6 | 4.1
O=C(NCCc1c[nH]c2ccccc12)/C(=C\c1cccnc1)NC(=O)c1ccccc1Br | 3.9 | 0.7 | -0.9 | 41.5* | -4.6 | -0.7
C[C@H](CO)N1C[C@H](C)[C@@H](CN(C)C(=O)NC2CCCCC2)Oc2c(NC(=O)c3cnccn3)cccc2C1=O | 9.2 | 0.2 | -26.6 | 4.9 | 0.8 | 6.0
CCCNC(=O)N1C[C@H]2[C@@H](c3ccccc31)[C@@H](CO)N2C(=O)Nc1ccccc1 | . | 0.2 | 41.7 | -0.3 | -1.1 | -2.8
CC(C)NC(=O)N(C)C[C@@H]1Oc2ccc(NC(=O)CCC(F)(F)F)cc2CC(=O)N([C@H](C)CO)C[C@@H]1C | . | 0.0 | -3.0 | 2.5 | -4.3 | -0.3
SMILES | FN deposition inh | Xi reactivation | Cneo AK release | DENV2 CPE rescue | PGC1a acetyl inh | F508del corr
Cc1ccc(S(=O)(=O)Nc2cccc3c2O[C@H](CN(C)Cc2ccc(C(=O)Nc4ccccc4N)cc2)[C@@H](C)CN([C@@H](C)CO)C3=O)cc1 | . | 0.5 | . | 4.3 | 0.7 | -0.7
Cc1noc(C)c1NC(=O)N(C)C[C@H]1OCCCC[C@@H](C)Oc2ccc(NC(=O)NC(C)C)cc2C(=O)N([C@H](C)CO)C[C@H]1C | . | 0.0 | 100.3* | -4.7 | 6.0 | 2.8
CC[C@@H](C)[C@@H](CO[C@@H](Cc1ccccc1)C(=O)N[C@@H](CCS(C)(=O)=O)C(=O)OC(C)C)NCC(N)CS (stereo partly drawn) | . | . | 14.4 | 10.1 | 6.8 | -8.1
COc1ccc(S(=O)(=O)N2CCCCCC2)cc1C(=O)N(C)Cc1ccc(C(C)(C)C)cc1 | -10.0 | 0.2 | -1.0 | 58.7* | -15.4 | -3.4
COc1ccc(CN(C)C[C@@H]2Oc3ccc(NS(=O)(=O)c4c(C)noc4C)cc3CC(=O)N([C@H](C)CO)C[C@@H]2C)cc1 | -16.1 | 0.0 | . | -1.2 | 5.0 | 0.3
C[C@@H](NC(=O)C[C@H]1CC[C@@H]2[C@H](COC[C@H](O)CN2C(=O)Nc2ccccc2)O1)c1ccccc1 | -6.7 | 0.0 | 0.2 | 21.1* | -1.5 | -0.7

Source: PubChem BioAssay
